# Measurements as given in PMC7058367 (Biochemical pharmacology, 2018).
# Read-outs that look alike come from different tables or passages of the source.
# Legend:
# [1] = system: GluN1/GluN2D^ΔCTD receptors; assay type: cell-based, rat; conditions: 50 µM compound; compared to wildtype
# [2] = biological target: GluN1/GluN2D^ΔCTD receptors (Rattus norvegicus, UniProt P35439+Q62645); assay type: cell-based; conditions: 50 µM compound; 10 µM L-glutamate/10 µM glycine (Fig. 1C)
# [3] = biological target: GluN1/GluN2C receptors (Rattus norvegicus, UniProt P35439+Q00961); assay type: cell-based; conditions: 5 mM EGTA injected vs controls (Fig. 6C, G)
# Method in brief: (§1)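 Oocytes expressed wild-type GluN1a/GluN2 receptors from 15-30 ng RNA (1:3 molar) and were held in ND-96 at 17 °C for 1-5 days. For Ca2+ chelation, 5 mM EGTA (50 nL) was injected 1-2 h before recording, with uninjected and water-injected oocytes as controls. TEVC was run at -60 mV in 116 mM NaCl, 2 mM KCl, 0.3 mM BaCl2, 5 mM HEPES (pH 7.4). […] Values are mean ± s.e.m.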
# [4] = biological target: GluN1/GluN2A^ΔCTD receptors (Rattus norvegicus, UniProt P35439+Q00959); assay type: cell-based
# Method in brief: (§2)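 Xenopus laevis oocytes were injected with GluN1a:GluN2 RNA at a 1:3 molar ratio (15-30 ng total; 10-20-fold more for CTD-deleted subunits) and kept in ND-96 at 17 °C for 1-5 days. TEVC was run at -60 mV in 116 mM NaCl, 2 mM KCl, 0.3 mM BaCl2, 5 mM HEPES, pH 7.4. […] Full-length controls came from the same batch and day; mean ± s.e.m.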
# [5] = biological target: GluN1/GluN2D receptors (Rattus norvegicus, UniProt P35439+Q62645); assay type: cell-based; conditions: 5 mM EGTA injected vs controls (Fig. 6D, H)
# Method in brief: as §1
# [6] = biological target: GluN1/GluN2C^ΔCTD receptors (Rattus norvegicus, UniProt P35439+Q00961); test: Two-electrode voltage clamp of GluN2C CTD-deleted receptors; assay type: cell-based; conditions: 50 µM compound; 10 µM L-glutamate/10 µM glycine (Fig. 1B,C)
# Method in brief: (§3)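 Xenopus laevis oocytes were injected with GluN1a and GluN2 RNA at a 1:3 molar ratio. The CTD was removed by a stop codon at GluN1 838K or GluN2C 855K, and 10-20-fold more RNA than wild type was injected. Oocytes were kept in ND-96 at 17 °C for 1-5 days. TEVC was run at -60 mV in Ba2+ buffer (pH 7.4). […] Full-length receptors were run alternately on the same day and oocyte batch. Values are mean ± s.e.m.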
# [7] = system: GluN1 CTD in neurons expressing GluN1-GFP, GluN2A and GluN1-mCherry; test: CTD-FRET; assay type: cell-based, rat; conditions: 75 µM compound, absence of agonists, imaged 10 min after application (Fig. 8)
# Method in brief: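 Rat primary hippocampal neurons were transfected at DIV 7-10 with ~2 µg total DNA (GluN1-GFP, GluN2A, GluN1-mCherry) by lipofection and imaged at 16-18 DIV in 0.87x HBSS, 5 mM HEPES, 1 mM glucose, 2.5 mM MgCl2, 0.5 mM CaCl2. Baseline and 10 min post-compound two-photon FLIM images were taken, each neuron imaged twice, compounds interleaved. Lifetimes were fit single-exponential and analysed blind; two preparations pooled.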
# [8] = biological target: GluN1^ΔCTD/GluN2A receptors (Rattus norvegicus, UniProt P35439+Q00959); assay type: cell-based; conditions: 50 µM compound; 10 µM L-glutamate/10 µM glycine (Fig. 1D)
# Method in brief: as §2
# [9] = biological target: GluN1/GluN2B receptors (Rattus norvegicus, UniProt P35439+Q00960); assay type: cell-based
# [10] = biological target: GluN1/GluN2B^ΔCTD receptors (Rattus norvegicus, UniProt P35439+Q00960); assay type: cell-based; conditions: 50 µM compound; 10 µM L-glutamate/10 µM glycine (Fig. 1C)
# [11] = biological target: GluN1^ΔCTD/GluN2D receptors (Rattus norvegicus, UniProt P35439+Q62645); assay type: cell-based; conditions: 50 µM compound; 10 µM L-glutamate/10 µM glycine (Fig. 1D)
# Method in brief: as §3
# [12] = biological target: GluN1^ΔCTD/GluN2C receptors (Rattus norvegicus, UniProt P35439+Q00961); assay type: cell-based; conditions: 50 µM compound; 10 µM L-glutamate/10 µM glycine (Fig. 1D)
# Method in brief: as §2
# [13] = biological target: GluN1^ΔCTD/GluN2B receptors (Rattus norvegicus, UniProt P35439+Q00960); assay type: cell-based; conditions: 50 µM compound; 10 µM L-glutamate/10 µM glycine (Fig. 1D)
# Method in brief: as §2
# [14] = biological target: GluN1/GluN2A receptors (Rattus norvegicus, UniProt P35439+Q00959); assay type: cell-based
# Method in brief: as §2
# [15] = 2 µM PMA for 10 minutes, 50 µM UBP684, 100 µM PS (Fig. 7E, F)
# [16] = 10 µM FSK and 1 mM IBMX for 10 minutes, 50 µM UBP684, 100 µM PS (Fig. 7B, C)
# [17] = 50 µM compound, control media for U73122 experiment (Fig. 6I)
# Sequence of GluN1/GluN2D receptors (Q62645 28-1323, other chains not shown): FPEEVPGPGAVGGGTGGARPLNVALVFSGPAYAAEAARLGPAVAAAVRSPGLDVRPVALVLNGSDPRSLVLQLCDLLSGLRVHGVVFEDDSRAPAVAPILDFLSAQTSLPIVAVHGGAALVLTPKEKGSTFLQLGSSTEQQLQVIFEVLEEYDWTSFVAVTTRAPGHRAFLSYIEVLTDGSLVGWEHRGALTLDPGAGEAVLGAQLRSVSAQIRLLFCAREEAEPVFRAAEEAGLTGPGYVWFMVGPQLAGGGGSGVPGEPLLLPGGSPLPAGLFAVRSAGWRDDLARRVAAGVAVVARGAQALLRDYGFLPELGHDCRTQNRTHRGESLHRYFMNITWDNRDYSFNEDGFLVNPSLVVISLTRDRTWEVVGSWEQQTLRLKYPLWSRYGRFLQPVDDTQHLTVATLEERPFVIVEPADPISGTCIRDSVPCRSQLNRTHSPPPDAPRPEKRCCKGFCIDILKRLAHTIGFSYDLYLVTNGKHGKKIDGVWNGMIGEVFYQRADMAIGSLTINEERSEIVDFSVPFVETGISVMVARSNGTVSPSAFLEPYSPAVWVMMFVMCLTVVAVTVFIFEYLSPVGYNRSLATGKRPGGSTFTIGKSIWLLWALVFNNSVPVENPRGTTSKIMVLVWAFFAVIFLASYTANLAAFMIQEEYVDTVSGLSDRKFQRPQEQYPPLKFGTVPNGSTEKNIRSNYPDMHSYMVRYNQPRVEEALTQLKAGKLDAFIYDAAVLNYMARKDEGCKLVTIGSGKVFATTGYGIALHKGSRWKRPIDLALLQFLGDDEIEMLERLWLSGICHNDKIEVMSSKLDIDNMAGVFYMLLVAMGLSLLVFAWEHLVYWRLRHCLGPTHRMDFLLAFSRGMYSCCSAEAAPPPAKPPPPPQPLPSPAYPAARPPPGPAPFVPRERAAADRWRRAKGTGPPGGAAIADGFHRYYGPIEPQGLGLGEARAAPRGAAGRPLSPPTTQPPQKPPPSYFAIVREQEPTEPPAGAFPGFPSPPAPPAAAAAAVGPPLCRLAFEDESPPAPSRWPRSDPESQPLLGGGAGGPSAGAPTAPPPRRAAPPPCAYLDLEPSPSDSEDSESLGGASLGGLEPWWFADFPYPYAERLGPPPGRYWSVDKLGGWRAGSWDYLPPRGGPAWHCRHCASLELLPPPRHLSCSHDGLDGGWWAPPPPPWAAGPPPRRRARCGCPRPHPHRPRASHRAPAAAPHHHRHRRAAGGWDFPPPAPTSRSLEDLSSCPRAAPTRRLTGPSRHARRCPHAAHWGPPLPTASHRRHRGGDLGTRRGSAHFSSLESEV
# Sequence of GluN1^ΔCTD/GluN2D receptors (Q62645 28-1323, stated change not applied, other chains not shown): as the sequence (Q62645 28-1323, other chains not shown) above
# Sequence of GluN1/GluN2C^ΔCTD receptors (Q00961 20-842, stated change not applied, other chains not shown): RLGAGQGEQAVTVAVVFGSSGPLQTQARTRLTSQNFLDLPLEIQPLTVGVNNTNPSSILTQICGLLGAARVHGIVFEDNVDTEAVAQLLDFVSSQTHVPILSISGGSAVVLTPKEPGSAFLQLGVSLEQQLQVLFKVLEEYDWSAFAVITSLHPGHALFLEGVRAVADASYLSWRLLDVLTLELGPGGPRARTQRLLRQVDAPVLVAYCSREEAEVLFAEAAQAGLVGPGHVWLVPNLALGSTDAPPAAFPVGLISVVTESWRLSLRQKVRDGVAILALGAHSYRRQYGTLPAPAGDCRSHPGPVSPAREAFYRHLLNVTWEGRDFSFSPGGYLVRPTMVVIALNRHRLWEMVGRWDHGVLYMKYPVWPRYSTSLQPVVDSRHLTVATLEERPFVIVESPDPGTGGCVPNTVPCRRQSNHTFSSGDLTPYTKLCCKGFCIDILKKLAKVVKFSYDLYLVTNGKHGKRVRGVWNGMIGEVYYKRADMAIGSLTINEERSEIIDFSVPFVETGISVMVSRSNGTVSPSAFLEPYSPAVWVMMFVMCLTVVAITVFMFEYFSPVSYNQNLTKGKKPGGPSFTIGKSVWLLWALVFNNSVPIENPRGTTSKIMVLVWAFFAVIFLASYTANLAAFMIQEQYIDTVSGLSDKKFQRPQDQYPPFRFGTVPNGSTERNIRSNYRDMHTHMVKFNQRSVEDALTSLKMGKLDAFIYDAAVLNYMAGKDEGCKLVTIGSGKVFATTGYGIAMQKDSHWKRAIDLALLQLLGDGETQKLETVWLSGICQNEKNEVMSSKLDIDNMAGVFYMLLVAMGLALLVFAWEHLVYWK
# Sequence of GluN1/GluN2D^ΔCTD receptors (Rattus norvegicus, UniProt P35439+Q62645) (Q62645 28-869 limits assumed, stated change not applied, other chains not shown): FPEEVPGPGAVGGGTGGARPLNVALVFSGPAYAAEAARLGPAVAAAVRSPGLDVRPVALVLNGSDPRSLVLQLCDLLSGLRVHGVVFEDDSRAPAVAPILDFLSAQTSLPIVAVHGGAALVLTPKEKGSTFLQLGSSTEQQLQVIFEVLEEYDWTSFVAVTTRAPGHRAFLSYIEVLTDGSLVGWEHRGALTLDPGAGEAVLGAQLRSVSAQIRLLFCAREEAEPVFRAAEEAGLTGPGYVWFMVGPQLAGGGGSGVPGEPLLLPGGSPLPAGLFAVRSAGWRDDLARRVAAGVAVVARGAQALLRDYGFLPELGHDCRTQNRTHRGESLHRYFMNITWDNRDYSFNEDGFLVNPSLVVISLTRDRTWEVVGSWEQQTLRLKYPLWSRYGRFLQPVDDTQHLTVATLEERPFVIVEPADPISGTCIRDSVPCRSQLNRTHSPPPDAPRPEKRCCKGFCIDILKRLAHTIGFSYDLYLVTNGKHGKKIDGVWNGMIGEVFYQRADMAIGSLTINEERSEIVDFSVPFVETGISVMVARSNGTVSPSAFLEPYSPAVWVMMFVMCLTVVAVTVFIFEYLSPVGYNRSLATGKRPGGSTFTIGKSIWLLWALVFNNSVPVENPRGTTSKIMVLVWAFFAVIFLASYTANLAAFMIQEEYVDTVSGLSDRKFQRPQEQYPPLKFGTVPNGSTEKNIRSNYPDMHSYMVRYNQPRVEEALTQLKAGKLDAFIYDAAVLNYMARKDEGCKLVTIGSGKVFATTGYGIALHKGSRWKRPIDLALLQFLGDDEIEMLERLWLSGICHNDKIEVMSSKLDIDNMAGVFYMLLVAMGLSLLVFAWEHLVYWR
# Sequence of GluN1^ΔCTD/GluN2C receptors (Q00961 20-1237, stated change not applied, other chains not shown): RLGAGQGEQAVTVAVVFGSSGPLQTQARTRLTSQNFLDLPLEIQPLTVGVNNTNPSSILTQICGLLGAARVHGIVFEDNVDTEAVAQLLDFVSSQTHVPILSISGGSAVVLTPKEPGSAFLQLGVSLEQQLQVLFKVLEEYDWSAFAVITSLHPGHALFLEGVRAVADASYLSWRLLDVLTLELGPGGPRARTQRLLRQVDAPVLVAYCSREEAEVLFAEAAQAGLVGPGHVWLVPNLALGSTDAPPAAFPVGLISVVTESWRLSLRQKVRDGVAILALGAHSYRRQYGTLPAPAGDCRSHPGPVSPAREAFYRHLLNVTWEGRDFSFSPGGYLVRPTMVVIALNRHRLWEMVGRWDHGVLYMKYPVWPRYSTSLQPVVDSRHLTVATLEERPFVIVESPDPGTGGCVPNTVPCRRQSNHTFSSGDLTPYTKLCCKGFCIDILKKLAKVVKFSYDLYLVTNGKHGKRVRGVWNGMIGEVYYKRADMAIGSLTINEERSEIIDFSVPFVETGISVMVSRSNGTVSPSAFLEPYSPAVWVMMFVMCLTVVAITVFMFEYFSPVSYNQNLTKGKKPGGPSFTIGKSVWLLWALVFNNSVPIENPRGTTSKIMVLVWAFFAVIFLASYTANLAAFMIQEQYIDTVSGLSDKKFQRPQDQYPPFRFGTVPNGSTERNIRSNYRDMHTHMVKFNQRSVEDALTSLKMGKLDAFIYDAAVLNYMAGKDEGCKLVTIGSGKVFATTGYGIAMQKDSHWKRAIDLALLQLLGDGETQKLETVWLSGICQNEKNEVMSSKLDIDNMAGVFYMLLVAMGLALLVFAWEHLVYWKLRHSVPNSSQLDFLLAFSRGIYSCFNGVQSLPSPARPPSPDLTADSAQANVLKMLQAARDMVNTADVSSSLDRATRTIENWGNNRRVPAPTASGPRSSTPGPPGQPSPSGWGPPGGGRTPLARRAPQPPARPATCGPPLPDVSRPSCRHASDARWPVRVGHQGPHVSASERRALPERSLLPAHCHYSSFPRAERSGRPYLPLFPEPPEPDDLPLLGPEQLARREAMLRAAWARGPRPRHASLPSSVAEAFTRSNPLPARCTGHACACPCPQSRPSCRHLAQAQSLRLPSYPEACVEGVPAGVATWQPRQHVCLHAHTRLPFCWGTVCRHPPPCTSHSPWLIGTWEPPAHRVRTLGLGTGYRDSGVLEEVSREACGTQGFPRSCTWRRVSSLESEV
# Sequence of GluN1/GluN2C receptors (Q00961 20-1237, other chains not shown): as the sequence (Q00961 20-1237, stated change not applied, other chains not shown) above
smiles,measurement,setting,value
CC(C)CCCc1ccc2cc(C(=O)O)ccc2c1 [UBP684],reduction of potentiation by GluN2D CTD deletion compared to wildtype,[1],approximately 50%
same,% potentiation of agonist-evoked current,[2],23 ± 4%
same,effect of EGTA injection on potentiation/modulation,[3],no significant effect
same,effect of PKC activation by PMA on PAM activity,"[4]; 2 µM PMA for 10 minutes, 50 µM UBP684, 100 µM PS (Fig. 7G, H)",increased
same,% potentiation of agonist-evoked current,"[4]; 50 µM compound, 10 µM L-glutamate/10 µM glycine (Fig. 1C)",27 ± 5%
same,reduction of potentiation by GluN2A CTD deletion compared to wildtype,"[4]; 50 µM compound, compared to wildtype",approximately 50%
same,effect of EGTA injection on potentiation/modulation,[5],no significant effect
same,% inhibition of agonist-evoked current,[6],20 ± 3%
same,change of GluN1-GFP fluorescence lifetime (movement of the GluN1 CTD),[7],significant increase
same,% potentiation of agonist-evoked current,[8],3 ± 2%
same,effect of PKC activation by PMA on PAM activity,[9]; [15],larger % potentiation
same,effect of PKA activation on % potentiation,[9]; [16],unchanged
same,% potentiation of agonist response,"[9]; 50 µM compound, H2O-injected control oocytes (Fig. 6B)",45 ± 5%
same,% potentiation of agonist-evoked current,[9]; [17],33 ± 4%
same,% potentiation of agonist response,"[9]; 50 µM compound, oocytes injected with 5 mM EGTA (Fig. 6B)",28 ± 2%
same,% potentiation of agonist response,"[9]; 50 µM compound, un-injected control oocytes (Fig. 6B)",48 ± 4%
same,% potentiation of agonist-evoked current,[10],74.4 ± 7.0%
same,% potentiation of agonist-evoked current,[11],19 ± 7%
same,% potentiation of agonist-evoked current,[12],5 ± 3%
same,% potentiation of agonist-evoked current,[13],44 ± 8%
same,effect of PKC activation by PMA on PAM activity,[14]; [15],larger % potentiation
same,effect of PKA activation on % potentiation,[14]; [16],unchanged
same,% potentiation of agonist response,"[14]; 50 µM compound, H2O-injected control oocytes (Fig. 6A)",47 ± 13%
same,% potentiation of agonist-evoked current,[14]; [17],24 ± 5%
same,% potentiation of agonist response,"[14]; 50 µM compound, oocytes injected with 5 mM EGTA (Fig. 6A)",9 ± 3%
same,% potentiation of agonist response,"[14]; 50 µM compound, un-injected control oocytes (Fig. 6A)",54 ± 5%
